Laboratory results from ChEMBL document CHEMBL2321841, “Structure-based drug design and potent anti-cancer activity of tricyclic 5:7:5-fused diimidazo[4,5-d:4',5'-f][1,3]diazepines” (Bioorg Med Chem, 2013).

Experiments:
[1] = test system: OVCAR-3; assay: Cytotoxicity against human OVCAR3 cells after 72 hrs by WST1 assay; assay type: functional, cell-based; conditions: OVCAR-3, 72 h
Outline: (§1)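 Cells were seeded the day before dosing at 0.5–1.7 × 10^3 cells/well in RPMI + 10% FBS. Compounds were dissolved in DMSO (stocks 100–200 mM) and tested at nine concentrations from 100 μM to 5 nM, in 4 replicates per dilution, with experiments repeated 1x or 2x. Exposure was 72 h at 37°C, 5% CO2, against a DMSO vehicle control. WST-1 was then added for 4 h and absorbance read at 450–690 nm.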

[2] = Cytotoxicity against human H460 cells after 72 hrs by WST1 assay; assay type: functional, cell-based; conditions: NCI-H460, 72 h; outline: as §1
[3] = test system: PC-3; assay: Cytotoxicity against human PC3 cells after 72 hrs by WST1 assay; assay type: functional, cell-based; conditions: PC-3, 72 h; outline: as §1
[4] = test system: MDA-MB-231; assay: Cytotoxicity against human MDA-MB-231 cells after 72 hrs by WST1 assay; assay type: functional, cell-based; conditions: MDA-MB-231, 72 h; outline: as §1
[5] = test system: A549; assay: Cytotoxicity against human A549 cells after 72 hrs by WST1 assay; assay type: functional, cell-based; conditions: A549, 72 h; outline: as §1
[6] = test system: MCF7; assay: Cytotoxicity against human MCF7 cells after 72 hrs by WST1 assay; assay type: functional, cell-based; conditions: MCF7, 72 h; outline: as §1
[7] = test system: MDA-MB-231; assay: Growth inhibition of human MDA-MB-231 cells at 100 uM after 72 hrs by WST1 assay; assay type: functional; conditions: MDA-MB-231, 72 h, read-out: GI
Outline: (§2)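 The highest concentration, 100 μM, comes from a nine-point series (100 μM to 5 nM) of DMSO-dissolved compound. Cells were seeded the day before at 0.5–1.7 × 10^3 cells/well in RPMI + 10% FBS, with 4 replicates per dilution. Exposure was 72 h at 37°C, 5% CO2, against a DMSO vehicle control. WST-1 was added for 4 h and absorbance read at 450–690 nm. Growth inhibition by ≤75% was scored as not effective.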

[8] = test system: PC-3; assay: Growth inhibition of human PC3 cells at 100 uM after 72 hrs by WST1 assay; assay type: functional; conditions: PC-3, 72 h, read-out: GI; outline: as §2
[9] = test system: A549; assay: Growth inhibition of human A549 cells at 100 uM after 72 hrs by WST1 assay; assay type: functional; conditions: A549, 72 h, read-out: GI; outline: as §2
[10] = test system: MCF7; assay: Growth inhibition of human MCF7 cells at 100 uM after 72 hrs by WST1 assay; assay type: functional; conditions: MCF7, 72 h, read-out: GI; outline: as §2
[11] = test system: OVCAR-3; assay: Growth inhibition of human OVCAR3 cells at 100 uM after 72 hrs by WST1 assay; assay type: functional; conditions: OVCAR-3, 72 h, read-out: GI; outline: as §2
[12] = Growth inhibition of human H460 cells at 100 uM after 72 hrs by WST1 assay; assay type: functional; conditions: NCI-H460, 72 h, read-out: GI; outline: as §2

Row | SMILES | IC50 [1] | IC50 [2] | IC50 [3] | IC50 [4] | IC50 [5] | IC50 [6] | inhibition of growth at 100 µM [7] | inhibition of growth at 100 µM [8] | inhibition of growth at 100 µM [9] | inhibition of growth at 100 µM [10] | inhibition of growth at 100 µM [11] | inhibition of growth at 100 µM [12]
1 | COc1ccc(Cn2cnc3c4nc(=O)n(Cc5ccc(Br)cc5)c-4ncnc32)cc1 | 1620 nM | 570 nM | 980 nM | 1160 nM | 630 nM | 1020 nM | – | – | – | – | – | –
2 | CCn1c2ncnc3c(ncn3Cc3ccc(OC)cc3)c-2nc1=O | – | – | – | – | – | – | ≤ 75% | ≤ 75% | ≤ 75% | ≤ 75% | ≤ 75% | ≤ 75%
3 | COc1ccc(Cn2cnc3c4nc(=O)n(Cc5ccccc5OC)c-4ncnc32)cc1 | – | – | – | – | – | – | ≤ 75% | ≤ 75% | ≤ 75% | ≤ 75% | ≤ 75% | ≤ 75%
4 | COc1ccc(Cn2cnc3c4nc(=O)n(-c5ccccc5)c-4ncnc32)cc1 | – | – | – | – | – | – | ≤ 75% | ≤ 75% | ≤ 75% | ≤ 75% | ≤ 75% | ≤ 75%
5 | COc1ccc(Cn2cnc3c4nc(=O)n(Cc5cccnc5)c-4ncnc32)cc1 | 9890 nM | 8300 nM | 26900 nM | 8680 nM | 8050 nM | 19800 nM | – | – | – | – | – | –
6 | CCc1nc2n(Cc3ccc(OC)cc3)c(=O)nc-2c2ncn(Cc3ccc(OC)cc3)c2n1 | – | – | – | – | – | – | ≤ 75% | ≤ 75% | ≤ 75% | ≤ 75% | ≤ 75% | ≤ 75%
7 | COc1ccc(Cn2c3nc(CCC(=O)O)nc4c(ncn4Cc4ccc(OC)cc4)c-3nc2=O)cc1 | – | – | – | – | – | – | ≤ 75% | ≤ 75% | ≤ 75% | ≤ 75% | ≤ 75% | ≤ 75%
8 | COc1ccc(CCn2c3ncnc4c(ncn4Cc4ccc(OC)cc4)c-3nc2=O)cc1 | – | – | – | – | – | – | ≤ 75% | ≤ 75% | ≤ 75% | ≤ 75% | ≤ 75% | ≤ 75%
9 | COc1ccc(Cn2cnc3c4nc(=O)n(Cc5cccc(F)c5)c-4ncnc32)cc1 | 3180 nM | 1240 nM | 1830 nM | 2700 nM | 1200 nM | 1640 nM | – | – | – | – | – | –
10 | COc1ccc(Cn2c3ncnc4c(ncn4Cc4ccccc4)c-3nc2=O)cc1 | – | – | – | – | – | – | ≤ 75% | ≤ 75% | ≤ 75% | ≤ 75% | ≤ 75% | ≤ 75%
11 | COc1ccc(Cn2cnc3c4nc(=O)n(Cc5ccc(F)c(F)c5)c-4ncnc32)cc1 | 2270 nM | 740 nM | 1590 nM | 1700 nM | 990 nM | 1750 nM | – | – | – | – | – | –
12 | COc1ccc(Cn2c3nc(C)nc4c(ncn4Cc4ccc(OC)cc4)c-3nc2=O)cc1 | – | – | – | – | – | – | ≤ 75% | ≤ 75% | ≤ 75% | ≤ 75% | ≤ 75% | ≤ 75%
13 | COc1ccc(Cn2cnc3c4nc(=O)n(Cc5cccc(Cl)c5)c-4ncnc32)cc1 | 1070 nM | 1000 nM | 970 nM | 1150 nM | 890 nM | 2490 nM | – | – | – | – | – | –
14 | CCn1cnc2c3nc(=O)n(Cc4ccc(OC)cc4)c-3ncnc21 | – | – | – | – | – | – | ≤ 75% | ≤ 75% | ≤ 75% | ≤ 75% | ≤ 75% | ≤ 75%
15 | COc1ccc(Cn2cnc3c4nc(=O)n(-c5ccc(OC)cc5)c-4ncnc32)cc1 | – | – | – | – | – | – | ≤ 75% | ≤ 75% | ≤ 75% | ≤ 75% | ≤ 75% | ≤ 75%
16 | COc1ccc(Cn2c3nc(-c4ccccc4)nc4c(ncn4Cc4ccc(OC)cc4)c-3nc2=O)cc1 | – | – | – | – | – | – | ≤ 75% | ≤ 75% | ≤ 75% | ≤ 75% | ≤ 75% | ≤ 75%
